Our source for the IC50, inhibition and Activity values is ChEMBL document CHEMBL5661979, “Pharmacological inhibition of BMK1 suppresses tumor growth through promyelocytic leukemia protein” (Cancer Cell, 2010).

In series [1] the target is Eukaryotic elongation factor 2 kinase (Homo sapiens, UniProt O00418). Kind of series: Inhibition of EEF2K in human HeLa cells lysate pre incubated for 15 mins followed by ATP acyl phosphate probe addition and measured after 10 mins by LC-MS/MS analysis. Format: subcellular.
Eukaryotic elongation factor 2 kinase, sequence (O00418 whole entry): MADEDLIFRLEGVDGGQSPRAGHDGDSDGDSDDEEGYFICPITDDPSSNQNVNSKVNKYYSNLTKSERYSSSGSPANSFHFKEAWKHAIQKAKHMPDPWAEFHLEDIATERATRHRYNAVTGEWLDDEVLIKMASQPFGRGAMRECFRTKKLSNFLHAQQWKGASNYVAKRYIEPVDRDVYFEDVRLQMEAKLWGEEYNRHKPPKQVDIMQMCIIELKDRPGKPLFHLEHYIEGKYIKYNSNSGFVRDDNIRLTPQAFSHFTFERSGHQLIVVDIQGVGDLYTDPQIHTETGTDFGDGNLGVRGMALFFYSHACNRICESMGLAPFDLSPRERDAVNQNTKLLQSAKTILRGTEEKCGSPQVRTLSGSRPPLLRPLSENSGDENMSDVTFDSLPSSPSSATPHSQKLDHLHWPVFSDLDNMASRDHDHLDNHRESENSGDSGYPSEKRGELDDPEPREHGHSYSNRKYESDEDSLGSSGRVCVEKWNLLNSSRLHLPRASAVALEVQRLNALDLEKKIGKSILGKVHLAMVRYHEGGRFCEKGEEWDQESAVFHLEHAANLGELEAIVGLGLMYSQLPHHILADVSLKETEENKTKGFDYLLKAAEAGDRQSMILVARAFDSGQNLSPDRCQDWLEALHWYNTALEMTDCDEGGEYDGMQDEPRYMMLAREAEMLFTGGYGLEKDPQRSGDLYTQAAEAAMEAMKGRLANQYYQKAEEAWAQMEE
Series [2] has as its target Serine/threonine-protein kinase 4 (Homo sapiens, UniProt Q13043). Kind of series: Inhibition of MST1 in human HeLa cells lysate pre incubated for 15 mins followed by ATP acyl phosphate probe addition and measured after 10 mins by LC-MS/MS analysis. The series is classed as subcellular.
Series [3] has as its target Ribosomal protein S6 kinase beta-2 (Homo sapiens, UniProt Q9UBS0). The experiment in a line: Inhibition of P70S6KB in human HeLa cells lysate pre incubated for 15 mins followed by ATP acyl phosphate probe addition and measured after 10 mins by LC-MS/MS analysis. The series is classed as subcellular.
In series [4] the target is Serine/threonine-protein kinase PRP4 homolog (Homo sapiens, UniProt Q13523). The experiment in a line: Inhibition of PRP4 in human HeLa cells lysate pre incubated for 15 mins followed by ATP acyl phosphate probe addition and measured after 10 mins by LC-MS/MS analysis. Format: subcellular.
The target of series [5] is SRSF protein kinase 1 (Homo sapiens, UniProt Q96SB4). Kind of series: Inhibition of SRPK1 in human HeLa cells lysate pre incubated for 15 mins followed by ATP acyl phosphate probe addition and measured after 10 mins by LC-MS/MS analysis. The series is classed as subcellular.
SRSF protein kinase 1, sequence (Q96SB4 whole entry): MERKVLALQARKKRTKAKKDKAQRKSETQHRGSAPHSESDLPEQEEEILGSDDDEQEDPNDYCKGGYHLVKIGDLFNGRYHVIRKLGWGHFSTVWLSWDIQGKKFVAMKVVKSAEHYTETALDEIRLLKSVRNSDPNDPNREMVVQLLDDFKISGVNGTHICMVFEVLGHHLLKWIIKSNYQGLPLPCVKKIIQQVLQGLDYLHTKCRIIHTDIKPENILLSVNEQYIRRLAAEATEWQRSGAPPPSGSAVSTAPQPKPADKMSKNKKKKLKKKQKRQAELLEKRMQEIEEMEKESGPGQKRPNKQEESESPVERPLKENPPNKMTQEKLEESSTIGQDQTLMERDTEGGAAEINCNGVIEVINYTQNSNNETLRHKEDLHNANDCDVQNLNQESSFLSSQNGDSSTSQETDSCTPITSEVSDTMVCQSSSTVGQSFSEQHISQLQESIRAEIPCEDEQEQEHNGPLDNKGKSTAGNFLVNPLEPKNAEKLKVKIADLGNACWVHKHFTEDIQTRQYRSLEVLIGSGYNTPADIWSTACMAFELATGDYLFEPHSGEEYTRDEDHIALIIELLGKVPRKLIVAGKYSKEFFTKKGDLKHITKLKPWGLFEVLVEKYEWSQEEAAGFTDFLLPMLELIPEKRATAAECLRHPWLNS
The nature of series [6]: Inhibition of PCTAIRE2/PCTAIRE3 in human HeLa cells lysate pre incubated for 15 mins followed by ADP acyl phosphate probe addition and measured after 10 mins by LC-MS/MS analysis. The series is classed as subcellular.
The target in series [7] is Macrophage-stimulating protein receptor (Homo sapiens, UniProt Q04912). Kind of series: Inhibition of RON in human HeLa cells lysate pre incubated for 15 mins followed by ADP acyl phosphate probe addition and measured after 10 mins by LC-MS/MS analysis. Format: subcellular.
Macrophage-stimulating protein receptor, sequence (Q04912 25-304 limits assumed): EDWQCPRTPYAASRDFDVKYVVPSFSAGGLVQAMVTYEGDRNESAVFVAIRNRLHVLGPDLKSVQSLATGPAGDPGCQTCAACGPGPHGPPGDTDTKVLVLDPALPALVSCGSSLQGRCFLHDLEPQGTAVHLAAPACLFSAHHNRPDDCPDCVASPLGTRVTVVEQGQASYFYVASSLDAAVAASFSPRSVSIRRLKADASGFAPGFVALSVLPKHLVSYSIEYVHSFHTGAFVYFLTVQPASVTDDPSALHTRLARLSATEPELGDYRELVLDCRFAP
Macrophage-stimulating protein receptor, sequence (Q04912 310-1400 limits assumed): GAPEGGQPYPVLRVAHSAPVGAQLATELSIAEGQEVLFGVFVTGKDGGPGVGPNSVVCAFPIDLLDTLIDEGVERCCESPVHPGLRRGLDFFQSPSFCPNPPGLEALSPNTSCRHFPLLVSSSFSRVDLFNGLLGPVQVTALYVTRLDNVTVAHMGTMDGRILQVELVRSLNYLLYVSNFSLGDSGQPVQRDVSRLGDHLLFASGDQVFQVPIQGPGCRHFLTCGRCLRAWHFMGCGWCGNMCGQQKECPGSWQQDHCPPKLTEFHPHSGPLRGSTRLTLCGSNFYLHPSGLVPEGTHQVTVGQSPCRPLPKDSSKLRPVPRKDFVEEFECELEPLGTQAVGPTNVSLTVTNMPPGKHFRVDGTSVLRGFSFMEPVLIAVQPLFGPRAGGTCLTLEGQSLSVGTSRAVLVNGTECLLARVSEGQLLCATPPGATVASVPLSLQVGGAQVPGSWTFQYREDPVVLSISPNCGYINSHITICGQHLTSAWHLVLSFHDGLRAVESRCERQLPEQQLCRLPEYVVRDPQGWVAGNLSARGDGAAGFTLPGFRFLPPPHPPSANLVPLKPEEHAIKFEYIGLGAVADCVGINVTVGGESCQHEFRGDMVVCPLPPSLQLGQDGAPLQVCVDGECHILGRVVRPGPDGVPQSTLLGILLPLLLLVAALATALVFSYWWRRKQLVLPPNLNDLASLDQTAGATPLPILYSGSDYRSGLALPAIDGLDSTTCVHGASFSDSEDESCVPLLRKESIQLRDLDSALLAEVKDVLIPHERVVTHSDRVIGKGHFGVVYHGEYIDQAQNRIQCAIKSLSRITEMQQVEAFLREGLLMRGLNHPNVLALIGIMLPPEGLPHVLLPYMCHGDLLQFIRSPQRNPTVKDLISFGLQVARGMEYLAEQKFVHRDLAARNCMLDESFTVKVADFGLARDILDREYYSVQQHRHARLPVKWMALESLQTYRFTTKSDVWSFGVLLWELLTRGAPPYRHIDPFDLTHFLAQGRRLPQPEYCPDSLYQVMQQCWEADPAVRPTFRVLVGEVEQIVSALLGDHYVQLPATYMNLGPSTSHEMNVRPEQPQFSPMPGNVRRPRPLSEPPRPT
The target of series [8] is T1, EKC/KEOPS complex subunit TP53RK (Homo sapiens) (UniProt Q96S44).
T1 sequence (whole entry): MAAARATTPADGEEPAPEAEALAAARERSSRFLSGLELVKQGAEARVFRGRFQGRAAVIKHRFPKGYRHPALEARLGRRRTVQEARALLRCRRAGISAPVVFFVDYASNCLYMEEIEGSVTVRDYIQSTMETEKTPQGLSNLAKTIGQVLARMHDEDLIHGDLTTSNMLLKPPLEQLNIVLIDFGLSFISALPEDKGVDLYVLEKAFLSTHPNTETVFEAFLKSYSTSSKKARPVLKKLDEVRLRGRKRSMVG
Kind of series: Inhibition of PRPK in human HeLa cells lysate at 50 uM pre incubated for 15 mins followed by ADP acyl phosphate probe addition and measured after 10 mins by LC-MS/MS analysis relative to control. The series is classed as subcellular. The note with it: time 25.0 min.

Series [9] deals with T2, Serine/threonine-protein kinase 4 (Homo sapiens) (UniProt Q13043).
T2 sequence (whole entry): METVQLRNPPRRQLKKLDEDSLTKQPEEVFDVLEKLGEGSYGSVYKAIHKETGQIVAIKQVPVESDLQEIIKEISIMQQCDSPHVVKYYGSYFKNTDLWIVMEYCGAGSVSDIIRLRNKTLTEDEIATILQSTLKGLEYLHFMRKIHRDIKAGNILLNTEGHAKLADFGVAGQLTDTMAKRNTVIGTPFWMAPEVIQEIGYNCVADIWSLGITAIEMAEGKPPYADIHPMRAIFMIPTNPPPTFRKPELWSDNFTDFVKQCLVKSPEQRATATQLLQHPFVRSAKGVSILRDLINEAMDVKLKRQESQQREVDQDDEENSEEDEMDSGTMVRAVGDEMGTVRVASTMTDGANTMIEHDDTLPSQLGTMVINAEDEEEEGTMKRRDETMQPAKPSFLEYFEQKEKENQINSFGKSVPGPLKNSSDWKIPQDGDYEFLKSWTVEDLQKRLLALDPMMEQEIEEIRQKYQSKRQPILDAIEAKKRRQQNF
The experiment in a line: Inhibition of MST1 in human HeLa cells lysate at 10 uM pre incubated for 15 mins followed by ADP acyl phosphate probe addition and measured after 10 mins by LC-MS/MS analysis relative to control. Format: subcellular. The note with it: time 25.0 min.

Series [10] concerns the target Serine/threonine-protein kinase LATS2 (Homo sapiens) (UniProt Q9NRM7). The experiment in a line: Inhibition of LATS2 in human HeLa cells lysate at 2 uM pre incubated for 15 mins followed by ADP acyl phosphate probe addition and measured after 10 mins by LC-MS/MS analysis relative to control. The note with it: time 25.0 min. The series is classed as subcellular.
Series [11] concerns the target Cyclin-dependent kinase 9 (Homo sapiens, UniProt P50750). The experiment in a line: Inhibition of CDK9 in human HeLa cells lysate at 2 uM pre incubated for 15 mins followed by ADP acyl phosphate probe addition and measured after 10 mins by LC-MS/MS analysis relative to control. Format: subcellular. The note with it: time 25.0 min. In outline: (§1)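 KiNativ profiling in HeLa lysate (5 mg/mL total protein). Lysate incubated 15 min with inhibitor at 50, 10, 2, 0.8 or 0 μM. ATP or ADP acylphosphate probe then added (5 μM final) and reacted 10 min. Reaction stopped with urea and analysed by targeted MS, using up to four fragment ions per kinase peptide-probe conjugate. % inhibition taken against untreated lysate. Run in duplicate.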

In series [12] the target is Cyclin-dependent kinase 8/19 (Homo sapiens, UniProt P49336+Q9BWU1). Kind of series: Inhibition of CDK8/CDK11 in human HeLa cells lysate at 50 uM pre incubated for 15 mins followed by ATP acyl phosphate probe addition and measured after 10 mins by LC-MS/MS analysis relative to control. The series is classed as subcellular. The note with it: time 25.0 min. Summed up:
as §1

The target in series [13] is Phosphatidylinositol 4-kinase beta (Homo sapiens, UniProt Q9UBF8). Kind of series: Inhibition of PIK4CB in human HeLa cells lysate at 10 uM pre incubated for 15 mins followed by ATP acyl phosphate probe addition and measured after 10 mins by LC-MS/MS analysis relative to control. Format: subcellular. The note with it: time 25.0 min.
Phosphatidylinositol 4-kinase beta, sequence (Q9UBF8 2-816 limits assumed): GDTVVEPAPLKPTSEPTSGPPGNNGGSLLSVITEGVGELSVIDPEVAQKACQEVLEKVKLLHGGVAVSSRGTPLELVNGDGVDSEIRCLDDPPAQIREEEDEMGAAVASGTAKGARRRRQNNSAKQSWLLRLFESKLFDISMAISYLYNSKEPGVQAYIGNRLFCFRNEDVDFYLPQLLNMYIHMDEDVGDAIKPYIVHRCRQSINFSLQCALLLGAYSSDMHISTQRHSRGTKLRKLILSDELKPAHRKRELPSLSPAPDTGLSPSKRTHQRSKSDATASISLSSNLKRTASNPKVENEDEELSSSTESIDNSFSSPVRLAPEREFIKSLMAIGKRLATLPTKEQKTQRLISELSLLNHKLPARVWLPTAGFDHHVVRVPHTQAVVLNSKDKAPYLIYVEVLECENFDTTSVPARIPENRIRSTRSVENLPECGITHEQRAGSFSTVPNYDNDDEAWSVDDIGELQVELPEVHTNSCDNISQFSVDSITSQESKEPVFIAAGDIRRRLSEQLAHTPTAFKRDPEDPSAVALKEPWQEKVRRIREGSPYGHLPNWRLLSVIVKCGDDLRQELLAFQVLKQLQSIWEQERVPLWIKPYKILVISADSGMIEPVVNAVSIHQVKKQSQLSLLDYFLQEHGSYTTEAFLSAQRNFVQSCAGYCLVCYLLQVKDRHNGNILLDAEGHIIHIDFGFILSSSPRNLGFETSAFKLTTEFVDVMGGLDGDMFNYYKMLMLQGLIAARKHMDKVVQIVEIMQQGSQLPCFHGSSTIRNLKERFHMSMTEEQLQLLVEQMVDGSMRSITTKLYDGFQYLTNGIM
Series [14] concerns the target Protein kinase C theta type (Homo sapiens, UniProt Q04759). The experiment in a line: Inhibition of PKCtheta in human HeLa cells lysate at 10 uM pre incubated for 15 mins followed by ATP acyl phosphate probe addition and measured after 10 mins by LC-MS/MS analysis relative to control. Format: subcellular. The note with it: time 25.0 min.
Series [15] is described as follows: Toxicity in C57Bl/6 mouse assessed as distress effect at 50 mg/kg, ip for 14 days. Format: organism-based. The note with it: in vivo, 336 h, time 14 day.
The test system of series [16] is A549. Kind of series: Antitumor activity against human A549 cells xenografted in NOD/SCID mouse assessed as increase in p21 protein expression level at 50 mg/kg, ip administered twice a day for 2 days by Western blot analysis. Format: functional, organism-based. The note with it: time 2.0 day. In outline: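 A549 cells (1×10^6, in DMEM) were injected s.c. into the right flank of 6-week-old Nod/Scid mice. On day 21, mice received 50 mg/kg twice daily or carrier; 2 per group. After 2 days, tumors were homogenized in E1A buffer. Western blot read BMK1 activation (mobility shift) and p21, quantified by densitometry normalized to GAPDH.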

The test system of series [17] is Lewis lung carcinoma. Kind of series: Antitumor activity against mouse LL2 cells allografted in C57Bl/6 mouse assessed as reduction tumor growth at 50 mg/kg, ip administered on day 7 post implantation measured after 17 days. The series is classed as functional, organism-based. The note with it: time 10.0 day. In outline: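 LL/2 cells (1×10^6, in DMEM) were injected s.c. into the right flank of 6-week-old C57Bl/6 mice on day 0. Dosing was 50 mg/kg i.p. twice daily, starting on day 1, 7 or 10 and continuing to day 17; controls received carrier. 6 mice per treated group. Tumors were measured every 2–3 days.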

Activity calls are given as the source filed them. No cut-off for these calls is given here.

Ribosomal protein S6 kinase beta-2, sequence (Q9UBS0 whole entry): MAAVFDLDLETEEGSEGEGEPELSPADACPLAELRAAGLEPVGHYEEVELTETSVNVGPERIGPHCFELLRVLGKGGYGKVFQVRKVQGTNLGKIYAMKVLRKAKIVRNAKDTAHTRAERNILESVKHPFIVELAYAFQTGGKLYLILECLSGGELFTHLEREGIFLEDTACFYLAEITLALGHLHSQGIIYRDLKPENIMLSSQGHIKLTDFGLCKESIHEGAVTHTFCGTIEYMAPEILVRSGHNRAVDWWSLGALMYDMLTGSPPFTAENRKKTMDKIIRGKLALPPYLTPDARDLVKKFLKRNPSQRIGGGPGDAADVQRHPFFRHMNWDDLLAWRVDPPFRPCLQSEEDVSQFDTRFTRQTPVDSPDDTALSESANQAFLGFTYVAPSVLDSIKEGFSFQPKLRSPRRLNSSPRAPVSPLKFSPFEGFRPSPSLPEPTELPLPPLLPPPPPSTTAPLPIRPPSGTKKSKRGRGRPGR
Cyclin-dependent kinase 9, sequence (P50750 whole entry, the tested form may be a part): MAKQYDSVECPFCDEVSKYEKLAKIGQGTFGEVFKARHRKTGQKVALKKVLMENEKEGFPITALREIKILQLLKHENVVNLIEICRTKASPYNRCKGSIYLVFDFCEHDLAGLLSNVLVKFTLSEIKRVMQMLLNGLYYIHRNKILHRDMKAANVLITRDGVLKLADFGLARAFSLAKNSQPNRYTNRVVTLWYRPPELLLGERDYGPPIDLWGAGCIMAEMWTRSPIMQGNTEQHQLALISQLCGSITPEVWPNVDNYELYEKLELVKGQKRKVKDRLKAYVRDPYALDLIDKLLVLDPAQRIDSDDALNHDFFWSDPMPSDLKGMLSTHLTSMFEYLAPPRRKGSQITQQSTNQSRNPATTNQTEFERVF

On to `CCOc1cc(N2CCC(O)CC2)ccc1Nc1ncc2c(n1)N(C)c1ccccc1C(=O)N2C`, for which the concentration for half-maximal inhibition (IC50) in series [1], in series [2], in series [3], in series [4], in [5] and in [6] was more than 50 µM each time. The IC50 (commonly the concentration needed to halve the response being measured) in series [7] was more than 50 µM. Moreover, the inhibition (usually the drop in the measured response relative to a control, in per cent) is 15.7% in [8]; 30.1% in series [9]; -4% in [10]; 0.8% in series [11]; 7.7% in series [12]; 25.8% in series [13]. Moreover, the inhibition in series [14] stood at 12.4%. For the same molecule, the Activity result in series [15] is “Non-Toxic”. For the same molecule, the result in [16] and in series [17] was Active.
